Measured values reported in article PMC6763203 (Molecular pharmaceutics, 2019).

Assays:
[1] = Hepatic microsome stability assay; format: in vitro ADME, mouse
[2] = Hepatic microsome stability assay; format: in vitro ADME, human
[3] = Plasma protein binding by equilibrium dialysis; format: in vitro ADME, human; conditions: 5 μM, 37 °C, 6 hours
In short: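 Equilibrium dialysis with test compound at 5 μM initial in the plasma chamber against PBS in the receiver chamber. Shaken at 37 °C for 6 h. Samples from both chambers were matrix-matched to 1:1 plasma:PBS and quantified by LC-MS/MS. Fraction bound = ([plasma] – [PBS]) / [plasma]. Run in triplicate.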

S. aureus ATCC 29213 = assay: Prevention of biofilm formation, microtiter dish assay; format: cell-based, Staphylococcus aureus; conditions: 2 μg/mL, 24 h
In short: (§1)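 Static biofilm prevention assay with S. aureus ATCC 29213 or MRSA clinical isolates from local hospitals in central China. Strains were grown in TSB plus 1% glucose in 96-well tissue-culture plates with test compound (0.0125–8 μg/mL) for 24 h. Wells were washed with sterile water and stained with 0.1% (w/v) crystal violet. Stain was solubilised in 95% ethanol and read at 540 nm. Results are reduction in biofilm mass, from three independent experiments in triplicate.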

MRSA [4] = assay: as above; format: cell-based, Staphylococcus aureus; conditions: for inhibition of biofilm formation: 0.0125–8 μg/mL, 24 h
In short: as §1

MRSA [5] = assay: MRSA mouse peritonitis model; format: in vivo; conditions: for MRSA in blood or kidney of the survived mice: 14 days after administration
[6] = mouse, liver microsomes, pH 7.4

SMILES: CC12C[C@@]34C=CC(=O)[C@@](C)(CCC(=O)Nc5c(O)ccc(C(=O)O)c5O)C3[C@H](CC1C4)O2 (some centres unmarked) [PTM, platensimycin, reference compound]
- half-life at 1 μM [1, 6]: 13.6 min
- microsomal CLint at 1 μM [1, 6]: 51 µL/min/mg
- microsomal CLint at 1 μM ([2]; human, liver microsomes, pH 7.4): 14 µL/min/mg
- Plasma Protein Binding, Bound [3]: 66.0%
- reduction of biofilm formation (S. aureus ATCC 29213): over 95%
- biofilm reduction, comparison of PTM with PTM-2t (MRSA [4]): reduced more biofilm from MRSA than PTM-2t
- inhibition of biofilm formation (MRSA [4]): dose-dependently inhibited

SMILES: CN[C@H](CC(C)C)C(=O)N[C@H]1C(=O)N[C@@H](CC(N)=O)C(=O)N[C@H]2C(=O)N[C@H]3C(=O)N[C@H](C(=O)N[C@H](C(=O)O)c4cc(O)cc(O)c4-c4cc3ccc4O)[C@H](O)c3ccc(c(Cl)c3)Oc3cc2cc(c3O[C@@H]2O[C@H](CO)[C@@H](O)[C@H](O)[C@H]2O[C@H]2C[C@](C)(N)[C@H](O)[C@H](C)O2)Oc2ccc(cc2Cl)[C@H]1O [vancomycin, reference compound]
- MRSA in blood or kidney of the survived mice (MRSA [5]): Only a few MRSA were present

SMILES: CCSC1CC(=O)C(C)(CCC(=O)Nc2c(O)ccc(C(=O)O)c2O)C2C3CC4CC12CC4(C)O3 (centres unmarked) [2t]
- Intrinsic Clearance ([1]; mouse liver microsomes 1 mg/mL, 1 μM compound): 46 µL/min/mg
- T1/2 ([1]; mouse liver microsomes 1 mg/mL, 1 μM compound, 37 °C): 15.0 min
- Intrinsic Clearance ([2]; human liver microsomes): 32.0 µL/min/mg
- Plasma Protein Binding, Bound [3]: 35.0%
- Plasma Protein Binding, Free [3]: 65.0%
- reduction of biofilm formation (S. aureus ATCC 29213): over 95%
- inhibition of biofilm formation (MRSA [4]): dose-dependently inhibited
- MRSA in blood or kidney of the survived mice (MRSA [5]): a significant number of MRSAs was still present
- mice survival (MRSA [5]; C57BL/6J mice, 50 mg/kg i.p. at 1 h and 5 h post infection, 14 days): 80%
